Calls of active or inactive are those of the source. The calls are words filed in the database; no cut-off is given here.
Columns and labels:
[1] = target: Dual specificity protein kinase TTK (Homo sapiens) (UniProt P33981); assay: Inhibition of recombinant TTK (unknown origin) assessed as residual activity at 1 uM relative to control
[2] = target: Serine/threonine-protein kinase Chk2 (Homo sapiens) (UniProt O96017); assay: Inhibition of recombinant CHK2 (unknown origin) assessed as residual activity at 1 uM relative to control
[3] = target: Serine/threonine-protein kinase pim-1 (Homo sapiens) (UniProt P11309); assay: Inhibition of recombinant PIM1 (unknown origin) assessed as residual activity at 1 uM relative to control
[4] = target: Serine/threonine-protein kinase STK11 (Homo sapiens) (UniProt Q15831); assay: Inhibition of recombinant LKB1 (unknown origin) assessed as residual activity at 1 uM relative to control
[5] = Cell cycle arrest in BrdU pulse-labelled human HCT116 cells assessed as decrease in cells at S phase at 125 to 500 nM after 24 hrs by propidium iodide staining based flow cytometry; format: functional; settings: HCT-116
[6] = target: Serine/threonine-protein kinase Nek6 (Homo sapiens) (UniProt Q9HC98); assay: Inhibition of recombinant NEK6 (unknown origin) assessed as residual activity at 1 uM relative to control
[7] = Cell cycle arrest in BrdU pulse-labelled human HCT116 cells assessed as accumulation at subG1 phase at 125 to 500 nM after 24 hrs by propidium iodide staining based flow cytometry; format: functional; settings: HCT-116
[8] = target: Rho-associated protein kinase 2 (Homo sapiens) (UniProt O75116); assay: Inhibition of recombinant ROCK2 (unknown origin) assessed as residual activity at 1 uM relative to control
[9] = target: Receptor tyrosine-protein kinase erbB-4 (Homo sapiens) (UniProt Q15303); assay: Inhibition of recombinant HER4 (unknown origin) assessed as residual activity at 1 uM relative to control
G-361 [10] = assay: Induction of apoptosis in human G361 cells assessed as caspase3 activation using Ac-DEVD-AMC as substrate at IC50 preincubated for 24 hrs followed by substrate addition measured after 3 hrs by fluorescence assay; format: functional, cell-based
[11] = target: Mitogen-activated protein kinase kinase kinase 7 (Homo sapiens) (UniProt O43318); assay: Inhibition of recombinant TAK1 (unknown origin) assessed as residual activity at 1 uM relative to control
[12] = target: Proto-oncogene tyrosine-protein kinase Src (Homo sapiens) (UniProt P12931); assay: Inhibition of recombinant SRC (unknown origin) assessed as residual activity at 1 uM relative to control
[13] = (§1) Cytotoxicity against human HCT116 cells assessed as reduction in cell viability after 72 hrs by calcein AM staining based fluorescence assay; format: functional; settings: HCT-116, 72 h
Procedure, shortened: (§2)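 Cells were grown in DMEM with 10% FBS, penicillin and streptomycin at 37 °C in 5% CO2. Three doses were tested in triplicate for 72 h. Live cells were read by Calcein AM fluorescence at 485/538 nm.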

HCT-116 [14] = assay: as §1; format: functional; procedure, shortened: as §2
[15] = target: Dual specificity mitogen-activated protein kinase kinase 1 (Homo sapiens) (UniProt Q02750); assay: Inhibition of recombinant MKK1 (unknown origin) assessed as residual activity at 1 uM relative to control
[16] = target: Vascular endothelial growth factor receptor (Homo sapiens) (UniProt P17948+P35916+P35968); assay: Inhibition of recombinant VEGFR (unknown origin) assessed as residual activity at 1 uM relative to control; format: protein assay
[17] = target: Insulin-like growth factor 1 receptor (Homo sapiens) (UniProt P08069); assay: Inhibition of recombinant IGF1R (unknown origin) assessed as residual activity at 1 uM relative to control
[18] = target: Ephrin type-A receptor 2 (Homo sapiens) (UniProt P29317); assay: Inhibition of recombinant EPHA2 (unknown origin) assessed as residual activity at 1 uM relative to control
[19] = target: MAP/microtubule affinity-regulating kinase 3 (Homo sapiens) (UniProt P27448); assay: Inhibition of recombinant MARK3 (unknown origin) assessed as residual activity at 1 uM relative to control
MCF7 [20] = assay: Cell cycle arrest in BrdU pulse-labelled human MCF7 cells assessed as decrease in cells at S phase at 8 to 250 nM after 24 hrs by propidium iodide staining based flow cytometry; format: functional
[21] = target: Mitogen-activated protein kinase 8 (Homo sapiens) (UniProt P45983); assay: Inhibition of recombinant JNK1 (unknown origin) assessed as residual activity at 1 uM relative to control
G-361 [22] = assay: Induction of apoptosis in human G361 cells assessed as caspase3 activation using Ac-DEVD-AMC as substrate at 5 times IC50 preincubated for 24 hrs followed by substrate addition measured after 3 hrs by fluorescence assay; format: functional, cell-based
Homo sapiens = species on record: Homo sapiens; assay: Inhibition of recombinant PKA (unknown origin) assessed as residual activity at 1 uM relative to control
[23] = target: Ribosomal protein S6 kinase alpha-1 (Homo sapiens) (UniProt Q15418); assay: Inhibition of recombinant RSK1 (unknown origin) assessed as residual activity at 1 uM relative to control
[24] = target: Serine/threonine-protein kinase D1 (Homo sapiens) (UniProt Q15139); assay: Inhibition of recombinant PKD1 (unknown origin) assessed as residual activity at 1 uM relative to control
[25] = target: Interleukin-1 receptor-associated kinase 4 (Homo sapiens) (UniProt Q9NWZ3); assay: Inhibition of recombinant IRAK4 (unknown origin) assessed as residual activity at 1 uM relative to control
[26] = target: Mitogen-activated protein kinase 14 (Homo sapiens) (UniProt Q16539); assay: Inhibition of recombinant p38alpha MAP kinase (unknown origin) assessed as residual activity at 1 uM relative to control
[27] = target: Casein kinase I isoform delta (Homo sapiens) (UniProt P48730); assay: Inhibition of recombinant CK1delta (unknown origin) assessed as residual activity at 1 uM relative to control
MCF7 [28] = assay: Cell cycle arrest in BrdU pulse-labelled human MCF7 cells assessed as accumulation at late G2/M phase at 8 to 250 nM after 24 hrs by propidium iodide staining based flow cytometry; format: functional
HCT-116 [29] = assay: Induction of apoptosis in human HCT116 cells assessed as caspase7 activation using Ac-DEVD-AMC as substrate preincubated for 24 hrs followed by substrate addition measured after 3 hrs by fluorescence assay; format: functional, cell-based
[30] = target: Myosin light chain kinase, smooth muscle (Homo sapiens) (UniProt Q15746); assay: Inhibition of recombinant smMLCK (unknown origin) assessed as residual activity at 1 uM relative to control
[31] = target: Eukaryotic elongation factor 2 kinase (Homo sapiens) (UniProt O00418); assay: Inhibition of recombinant EF2K (unknown origin) assessed as residual activity at 1 uM relative to control
MCF7 [32] = assay: Cell cycle arrest in BrdU pulse-labelled human MCF7 cells assessed as accumulation at subG1 phase at 8 to 250 nM after 24 hrs by propidium iodide staining based flow cytometry; format: functional
[33] = target: Dual specificity tyrosine-phosphorylation-regulated kinase 1A (Homo sapiens) (UniProt Q13627); assay: Inhibition of recombinant DYRK1A (unknown origin) assessed as residual activity at 1 uM relative to control

Chain of Myosin light chain kinase, smooth muscle (Homo sapiens) (Q15746 whole entry): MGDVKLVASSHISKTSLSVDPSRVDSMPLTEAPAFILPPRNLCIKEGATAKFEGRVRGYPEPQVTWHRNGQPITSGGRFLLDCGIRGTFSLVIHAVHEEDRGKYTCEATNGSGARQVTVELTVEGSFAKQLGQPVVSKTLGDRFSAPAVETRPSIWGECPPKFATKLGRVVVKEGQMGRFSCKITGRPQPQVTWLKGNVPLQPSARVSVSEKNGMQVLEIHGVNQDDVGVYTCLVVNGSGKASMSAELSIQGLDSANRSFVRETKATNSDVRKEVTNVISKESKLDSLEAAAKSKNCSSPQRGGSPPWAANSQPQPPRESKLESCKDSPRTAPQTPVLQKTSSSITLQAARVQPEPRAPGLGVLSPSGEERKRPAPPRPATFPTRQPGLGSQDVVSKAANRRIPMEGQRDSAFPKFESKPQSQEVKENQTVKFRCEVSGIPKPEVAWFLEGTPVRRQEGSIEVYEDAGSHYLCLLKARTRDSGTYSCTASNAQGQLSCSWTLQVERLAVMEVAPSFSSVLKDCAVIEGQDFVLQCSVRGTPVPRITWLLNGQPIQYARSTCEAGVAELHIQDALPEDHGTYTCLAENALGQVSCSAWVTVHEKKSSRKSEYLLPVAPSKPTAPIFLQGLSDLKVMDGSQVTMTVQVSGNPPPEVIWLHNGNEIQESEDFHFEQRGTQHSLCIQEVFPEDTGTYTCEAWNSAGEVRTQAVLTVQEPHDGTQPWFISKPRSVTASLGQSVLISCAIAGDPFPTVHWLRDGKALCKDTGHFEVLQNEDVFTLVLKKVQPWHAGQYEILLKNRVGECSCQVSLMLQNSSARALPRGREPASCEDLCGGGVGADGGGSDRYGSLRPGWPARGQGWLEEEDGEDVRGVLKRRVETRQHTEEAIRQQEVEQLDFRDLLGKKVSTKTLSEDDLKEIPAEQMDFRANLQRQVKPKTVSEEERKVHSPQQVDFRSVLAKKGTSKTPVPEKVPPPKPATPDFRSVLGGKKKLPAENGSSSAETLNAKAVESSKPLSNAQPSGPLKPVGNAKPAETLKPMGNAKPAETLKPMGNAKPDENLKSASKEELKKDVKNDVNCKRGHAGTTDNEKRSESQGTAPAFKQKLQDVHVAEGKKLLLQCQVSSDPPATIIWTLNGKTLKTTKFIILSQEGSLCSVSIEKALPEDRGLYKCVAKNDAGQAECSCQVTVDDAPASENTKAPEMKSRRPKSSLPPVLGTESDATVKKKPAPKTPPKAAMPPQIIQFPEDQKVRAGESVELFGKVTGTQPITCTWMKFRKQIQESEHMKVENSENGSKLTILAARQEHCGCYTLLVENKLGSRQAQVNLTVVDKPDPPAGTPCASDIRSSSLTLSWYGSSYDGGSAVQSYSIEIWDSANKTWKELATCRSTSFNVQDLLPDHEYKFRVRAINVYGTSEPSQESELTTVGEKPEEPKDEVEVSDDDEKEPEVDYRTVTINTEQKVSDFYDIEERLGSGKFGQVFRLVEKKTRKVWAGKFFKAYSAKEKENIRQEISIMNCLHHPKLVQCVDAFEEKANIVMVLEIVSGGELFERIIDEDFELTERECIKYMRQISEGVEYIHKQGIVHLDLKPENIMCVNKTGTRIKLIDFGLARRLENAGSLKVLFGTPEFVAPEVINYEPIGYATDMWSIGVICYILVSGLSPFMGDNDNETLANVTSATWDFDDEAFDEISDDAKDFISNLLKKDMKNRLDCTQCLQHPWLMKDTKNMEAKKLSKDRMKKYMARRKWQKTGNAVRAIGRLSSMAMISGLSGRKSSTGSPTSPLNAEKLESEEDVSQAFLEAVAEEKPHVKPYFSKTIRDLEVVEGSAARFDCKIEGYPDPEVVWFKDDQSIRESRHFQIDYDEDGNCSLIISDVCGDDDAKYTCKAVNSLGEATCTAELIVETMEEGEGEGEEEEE
Chain of Serine/threonine-protein kinase pim-1 (Homo sapiens) (P11309 whole entry, looked up): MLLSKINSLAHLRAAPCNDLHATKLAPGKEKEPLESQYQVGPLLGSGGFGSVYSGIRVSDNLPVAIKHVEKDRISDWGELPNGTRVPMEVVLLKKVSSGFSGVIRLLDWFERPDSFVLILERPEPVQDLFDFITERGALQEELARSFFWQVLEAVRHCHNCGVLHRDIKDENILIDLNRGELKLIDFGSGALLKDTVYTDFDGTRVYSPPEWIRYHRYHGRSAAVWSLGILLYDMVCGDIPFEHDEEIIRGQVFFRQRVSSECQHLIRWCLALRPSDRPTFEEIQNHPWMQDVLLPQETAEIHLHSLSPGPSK
Chain of Proto-oncogene tyrosine-protein kinase Src (Homo sapiens) (P12931 2-536 limits assumed): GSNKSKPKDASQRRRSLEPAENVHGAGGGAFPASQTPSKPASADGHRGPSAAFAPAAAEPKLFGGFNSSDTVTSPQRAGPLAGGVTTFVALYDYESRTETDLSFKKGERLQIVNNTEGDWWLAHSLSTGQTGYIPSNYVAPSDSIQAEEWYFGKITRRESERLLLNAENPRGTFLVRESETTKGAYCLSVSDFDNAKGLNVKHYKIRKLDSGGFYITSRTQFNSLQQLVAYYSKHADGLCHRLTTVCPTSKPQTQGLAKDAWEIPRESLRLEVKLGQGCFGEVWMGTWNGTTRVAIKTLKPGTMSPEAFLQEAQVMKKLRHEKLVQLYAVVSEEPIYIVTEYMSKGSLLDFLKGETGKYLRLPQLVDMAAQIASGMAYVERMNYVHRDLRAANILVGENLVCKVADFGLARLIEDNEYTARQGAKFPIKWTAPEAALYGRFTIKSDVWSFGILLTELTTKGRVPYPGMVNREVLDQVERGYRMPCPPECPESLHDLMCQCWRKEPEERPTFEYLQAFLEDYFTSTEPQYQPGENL
Chain of Rho-associated protein kinase 2 (Homo sapiens) (O75116 whole entry, looked up): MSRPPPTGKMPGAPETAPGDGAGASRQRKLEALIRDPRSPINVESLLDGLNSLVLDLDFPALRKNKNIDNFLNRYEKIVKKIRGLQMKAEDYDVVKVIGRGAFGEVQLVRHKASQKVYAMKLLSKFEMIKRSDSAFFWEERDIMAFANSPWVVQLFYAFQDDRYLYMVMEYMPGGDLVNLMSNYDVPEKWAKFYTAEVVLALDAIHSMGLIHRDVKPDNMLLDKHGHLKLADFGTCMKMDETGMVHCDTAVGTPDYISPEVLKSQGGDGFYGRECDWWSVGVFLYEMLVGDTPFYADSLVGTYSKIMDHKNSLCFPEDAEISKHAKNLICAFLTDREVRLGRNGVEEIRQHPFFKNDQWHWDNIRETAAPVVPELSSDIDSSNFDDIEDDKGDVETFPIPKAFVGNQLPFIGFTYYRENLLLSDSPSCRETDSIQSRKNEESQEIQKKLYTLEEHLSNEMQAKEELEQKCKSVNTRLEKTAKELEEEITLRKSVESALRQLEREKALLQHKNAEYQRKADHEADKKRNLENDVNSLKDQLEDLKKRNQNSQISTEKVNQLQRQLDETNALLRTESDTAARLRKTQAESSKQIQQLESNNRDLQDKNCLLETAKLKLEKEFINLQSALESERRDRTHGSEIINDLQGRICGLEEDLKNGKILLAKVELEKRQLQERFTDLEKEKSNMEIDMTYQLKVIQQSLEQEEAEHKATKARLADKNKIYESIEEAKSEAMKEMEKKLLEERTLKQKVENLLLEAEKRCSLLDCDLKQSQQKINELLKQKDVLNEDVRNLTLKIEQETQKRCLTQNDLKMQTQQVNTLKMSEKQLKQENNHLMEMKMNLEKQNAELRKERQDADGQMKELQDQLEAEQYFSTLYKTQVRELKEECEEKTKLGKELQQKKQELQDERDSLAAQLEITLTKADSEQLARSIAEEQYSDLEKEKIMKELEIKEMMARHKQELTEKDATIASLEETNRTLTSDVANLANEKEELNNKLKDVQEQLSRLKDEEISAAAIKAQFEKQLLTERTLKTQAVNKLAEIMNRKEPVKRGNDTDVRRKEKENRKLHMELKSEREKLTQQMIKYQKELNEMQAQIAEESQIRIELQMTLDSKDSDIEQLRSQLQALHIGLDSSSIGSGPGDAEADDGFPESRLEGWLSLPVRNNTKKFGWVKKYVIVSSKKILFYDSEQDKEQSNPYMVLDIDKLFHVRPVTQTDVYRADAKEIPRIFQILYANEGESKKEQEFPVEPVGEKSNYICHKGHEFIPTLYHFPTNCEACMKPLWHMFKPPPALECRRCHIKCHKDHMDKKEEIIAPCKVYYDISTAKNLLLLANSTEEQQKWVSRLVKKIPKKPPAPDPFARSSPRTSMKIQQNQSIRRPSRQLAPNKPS
Chain of Serine/threonine-protein kinase Nek6 (Homo sapiens) (Q9HC98 whole entry): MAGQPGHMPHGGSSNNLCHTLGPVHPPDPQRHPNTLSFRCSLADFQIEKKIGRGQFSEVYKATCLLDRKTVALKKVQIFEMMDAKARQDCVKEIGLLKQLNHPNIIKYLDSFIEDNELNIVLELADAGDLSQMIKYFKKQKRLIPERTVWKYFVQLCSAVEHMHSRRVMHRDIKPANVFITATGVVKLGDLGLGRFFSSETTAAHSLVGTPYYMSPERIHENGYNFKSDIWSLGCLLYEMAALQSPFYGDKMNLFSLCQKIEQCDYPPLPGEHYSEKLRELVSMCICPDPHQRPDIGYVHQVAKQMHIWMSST
Chain of Interleukin-1 receptor-associated kinase 4 (Homo sapiens) (Q9NWZ3 whole entry): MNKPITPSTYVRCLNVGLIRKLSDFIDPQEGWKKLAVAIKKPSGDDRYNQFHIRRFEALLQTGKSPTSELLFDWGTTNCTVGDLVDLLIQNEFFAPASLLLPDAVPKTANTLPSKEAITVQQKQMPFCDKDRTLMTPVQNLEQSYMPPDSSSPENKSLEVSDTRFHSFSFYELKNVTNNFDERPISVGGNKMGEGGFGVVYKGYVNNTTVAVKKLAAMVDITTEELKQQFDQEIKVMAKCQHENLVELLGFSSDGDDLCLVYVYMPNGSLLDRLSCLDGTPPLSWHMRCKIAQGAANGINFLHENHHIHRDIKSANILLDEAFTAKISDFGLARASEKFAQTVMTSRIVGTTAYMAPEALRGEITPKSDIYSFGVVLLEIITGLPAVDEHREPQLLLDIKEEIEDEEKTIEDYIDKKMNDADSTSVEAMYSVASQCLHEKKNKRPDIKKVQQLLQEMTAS

Q: With CC(O)CNc1nc(NCc2ccc(-c3ccccn3)cc2)c2[nH]nc(C(C)C)c2n1 (centres undefined) as the compound, how does the Activity [1] read?
A: 79%

Q: What about the Activity [2] of the same compound?
A: 79%

Q: What about the Activity [3] of the same compound?
A: > 100%

Q: And the Activity [4]?
A: 82%

Q: And the Activity [5]?
A: Active

Q: And the Activity [6]?
A: 85%

Q: And the Activity [7]?
A: Active

Q: What about the Activity [8] of the same compound?
A: > 100%

Q: What about the Activity [9] of the same compound?
A: > 100%

Q: What about the Activity (G-361 [10]) of the same compound?
A: Active

Q: What about the Activity [11] of the same compound?
A: > 100%

Q: What about the Activity [12] of the same compound?
A: 88%

Q: What about the IC50 [13] of the same compound?
A: 87 nM

Q: What about the Activity (HCT-116 [14]) of the same compound?
A: Dose-dependent effect

Q: What about the Activity [15] of the same compound?
A: 87%

Q: And the Activity [16]?
A: > 100%

Q: And the Activity [17]?
A: > 100%

Q: What about the Activity [18] of the same compound?
A: 92%

Q: And the Activity [19]?
A: > 100%

Q: What about the Activity (MCF7 [20]) of the same compound?
A: Active

Q: What about the Activity [21] of the same compound?
A: 93%

Q: And the Activity (G-361 [22])?
A: Active

Q: And the Activity (Homo sapiens)?
A: 96%

Q: What about the Activity [23] of the same compound?
A: 77%

Q: What about the Activity [24] of the same compound?
A: > 100%

Q: What about the Activity [25] of the same compound?
A: > 100%

Q: What about the Activity [26] of the same compound?
A: > 100%

Q: What about the Activity [27] of the same compound?
A: 67%

Q: What about the Activity (MCF7 [28]) of the same compound?
A: Active

Q: What about the Activity (HCT-116 [29]) of the same compound?
A: Dose-dependent effect

Q: And the Activity [30]?
A: 90%

Q: What about the Activity [31] of the same compound?
A: 92%

Q: And the Activity (MCF7 [32])?
A: Active

Q: What about the Activity [33] of the same compound?
A: 60%

From ChEMBL document CHEMBL3774312, “5-Substituted 3-isopropyl-7-[4-(2-pyridyl)benzyl]amino-1(2)H-pyrazolo[4,3-d]pyrimidines with anti-proliferative activity as potent and selective inhibitors of cyclin-dependent kinases” (Eur J Med Chem, 2016)
